Measurements published in ChEMBL document CHEMBL3739398, “Inhibition of Invasion in Pancreatic Cancer Cells by Conjugate of EPA with β(3,3)-Pip-OH via PI3K/Akt/NF-kB Pathway” (ACS Med Chem Lett, 2015).
pIC50: −log10 of the molar value. Calls of active or inactive are those of the source. The calls are words filed in the database; no cut-off is given here.

Columns and labels:
[1] = Cytotoxicity against human PANC1 cells by MTT assay; format: functional, cell-based; conditions: PANC-1
[2] = Cytotoxicity against human HCT116 cells by MTT assay; format: functional, cell-based; conditions: HCT-116
[3] = Cytotoxicity against human PC3 cells by MTT assay; format: functional, cell-based; conditions: PC-3
[4] = Downregulation of PI3K-p85 alpha expression in human PANC1 cells by western blot analysis; format: functional, cell-based; conditions: PANC-1
Summary of the method: (§1)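 PANC-1 seeded in six-well plates and treated with indicated compound concentrations; whole-cell lysates probed for target proteins by Western blotting.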

[5] = tested on: PANC-1; experiment: Antimetastatic activity in human PANC1 cells at 2 and 4 uM after 24 hrs by fluorescent gelatin degradation assay; format: functional, cell-based
Summary of the method: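 PANC-1 grown 24 h on coverslips coated with cross-linked FITC-conjugated gelatin in presence of compound; matrix degradation spots visualized by fluorescence and degraded area highlighted by image analysis.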

[6] = Upregulation of TIMP1 expression in human PANC1 cells by western blot analysis; format: functional, cell-based; conditions: PANC-1; summary of the method: as §1
[7] = Downregulation of PI3K-p110 alpha expression in human PANC1 cells by western blot analysis; format: functional, cell-based; conditions: PANC-1; summary of the method: as §1
[8] = tested on: PANC-1; experiment: Inhibition of PI3K-mediated Akt phosphorylation at S473 residue in human PANC1 cells by western blot analysis; format: cell-based; summary of the method: as §1
[9] = Downregulation of NF-kappaB expression in human PANC1 cells by western blot analysis; format: functional, cell-based; conditions: PANC-1; summary of the method: as §1
[10] = tested on: PANC-1; experiment: Inhibition of cell migration in human PANC1 cells at 2 and 4 microM after 48 hrs by wound healing assay; format: functional, cell-based
Summary of the method: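 Scratch wound made in PANC-1 monolayer; cells treated with compound at 2.0 and 4.0 μM, DMSO vehicle control; wound area photographed at 20× magnification at 0 h and after incubation; statistics from three independent experiments.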

[11] = Downregulation of MMP-9 expression in human PANC1 cells at 2 and 4 uM by western blot analysis; format: functional, cell-based; conditions: PANC-1; summary of the method: as §1
[12] = Effect on total mTOR expression in human PANC1 cells at 2 and 4 uM by western blot analysis; format: cell-based; conditions: panc-1; summary of the method: as §1
[13] = tested on: PANC-1; experiment: Inhibition of PI3K-mediated mTOR phosphorylation in human PANC1 cells at 2 and 4 uM by western blot analysis; format: cell-based; summary of the method: as §1
[14] = tested on: PANC-1; experiment: Inhibition of cell invasion in human PANC1 cells at 2 and 4 uM for 24 hrs by matrigel invasion assay; format: functional, cell-based
Summary of the method: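 Boyden chamber matrigel invasion: PANC-1 treated 24 h with compound (2.0 and 4.0 μM); invaded cells counted in five random fields per group under inverted microscope (20×); three independent experiments, p < 0.05.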

[15] = tested on: PANC-1; experiment: Inhibition of cell invasion in human PANC1 cells by 3D invasion assay in presence of neutralized collagen; format: functional, cell-based
Summary of the method: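 PANC-1 mixed with neutralized collagen, spotted centrally in wells and solidified as a cell-collagen hemisphere; fresh medium with or without compound added; invasion beyond the original collagen boundary scored against DMSO-treated cells.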

[16] = tested on: PANC-1; experiment: Inhibition of colony formation in human PANC1 cells at 2 and 4 uM for 5 days by crystal violet staining based microscopic analysis; format: functional, cell-based
Summary of the method: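 PANC-1 seeded at 1 × 10^3 cells/well, treated with compound alongside DMSO for 5 days; crystal violet-stained colonies counted in random fields and imaged under inverted microscope (20×); three independent experiments.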

[17] = Upregulation of E-cadherin expression in human PANC1 cells at 2 and 4 uM by western blot analysis; format: functional, cell-based; conditions: PANC-1; summary of the method: as §1
[18] = Downregulation of MMP-2 expression in human PANC1 cells at 2 and 4 uM by western blot analysis; format: functional, cell-based; conditions: PANC-1; summary of the method: as §1
[19] = Downregulation of S6K expression in human PANC1 cells at 2 and 4 uM by western blot analysis; format: functional, cell-based; conditions: PANC-1; summary of the method: as §1

| SMILES | pIC50 [1] | pIC50 [2] | pIC50 [3] | further results |
| --- | --- | --- | --- | --- |
| CCC(/C=C/C(=O)N[C@@H](Cc1ccccc1)C(=O)OC)=C\c1ccc2c(c1)OCO2 | < 4.00 | 4.32 | 4.38 | – |
| CCC(/C=C/C(=O)N1CCC[C@H]1C(=O)OC)=C\c1ccc2c(c1)OCO2 | 4.37 | 4.30 | 4.80 | – |
| CCC(/C=C/C(=O)NCC1(CC(=O)OC)CCCCC1)=C\c1ccc2c(c1)OCO2 | 5.00 | 4.32 | 4.34 | – |
| CCC(/C=C/C(=O)O)=C\c1ccc2c(c1)OCO2 | < 4.00 | < 4.00 | < 4.00 | – |
| CCC(/C=C/C(=O)N[C@@H](C)C(=O)OC)=C\c1ccc2c(c1)OCO2 | 5.17 | 4.33 | 4.36 | – |
| CCCCC(=O)NC1(CC(=O)NNc2ccccc2)CCN(C(=O)/C=C/C(=C/c2ccc3c(c2)OCO3)CC)CC1 | 5.40 | < 4.00 | 4.82 | inhibition [4]: Dose-dependent effect; inhibition [5]: Active; Activity [6]: Dose-dependent effect; inhibition [7]: Dose-dependent effect; inhibition [8]: Dose-dependent effect; inhibition [9]: Dose-dependent effect; inhibition [10]: Active; inhibition [11]: Active; Activity [12]: Non-toxic; inhibition [13]: Active; inhibition [14]: Active; inhibition [15]: Dose-dependent effect; inhibition [16]: Active; Activity [17]: Active; inhibition [18]: Active; inhibition [19]: Active |
| CCC(/C=C/C(=O)NC1(CC(=O)OC)CCCCC1)=C\c1ccc2c(c1)OCO2 | < 4.00 | < 4.00 | 4.70 | – |
